In experiment [1] the target is T1, Glucagon-like peptide 1 receptor (Rattus norvegicus) (UniProt P32301).
T1 sequence (whole entry): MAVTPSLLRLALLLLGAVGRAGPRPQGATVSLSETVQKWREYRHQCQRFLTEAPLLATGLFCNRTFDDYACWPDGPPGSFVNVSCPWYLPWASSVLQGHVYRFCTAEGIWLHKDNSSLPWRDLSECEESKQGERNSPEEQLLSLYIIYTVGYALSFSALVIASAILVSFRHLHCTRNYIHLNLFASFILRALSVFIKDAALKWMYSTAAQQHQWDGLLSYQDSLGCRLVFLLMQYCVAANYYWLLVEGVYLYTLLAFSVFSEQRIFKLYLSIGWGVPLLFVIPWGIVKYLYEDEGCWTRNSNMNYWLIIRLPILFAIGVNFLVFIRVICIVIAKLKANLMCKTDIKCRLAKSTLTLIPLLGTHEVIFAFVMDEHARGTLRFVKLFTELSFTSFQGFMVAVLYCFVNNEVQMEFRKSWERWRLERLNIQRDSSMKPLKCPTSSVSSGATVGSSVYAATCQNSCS
The experiment in a line: Inhibition of [125I]GLP1 (7-36) amide binding to rat GLP1R expressed in HEK293 cells relative to untreated control. Type of experiment: cell-based. Conditions: concentration not given here. The arrangement: concentration or dose not given beside the values. The procedure, abridged: (§1)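 Membranes (17 μg protein) from HEK293 cells stably expressing rat GLP-1R were preincubated 5 h at 4 °C with FlashBlue beads (150 μg). Then 40 pM [125I]GLP-1(7−36) amide or [125I]Exendin(9−39) was added with aprotinin 2 μg/mL, leupeptin 100 μM and test compound at varied concentrations. Incubated overnight at 4 °C, then bound radioactivity counted. Mean ± SEM of two independent experiments.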

For experiment [2], the target named is T1, Glucagon-like peptide 1 receptor (Rattus norvegicus). As to the kind of experiment: Agonist activity at rat GLP1R expressed in HEK293 cells assessed as stimulation of cAMP levels incubated for 6 hrs by multiple response element/cAMP response element (MRE/CRE)-driven reporter gene assay relative to 10 nM GLP1. Type of experiment: functional, cell-based. The method, boiled down: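 Stable HEK293 line co-expressing rat GLP-1R (pCMV-Tag2B) and a luciferase reporter with 3× MRE plus 1× CRE, seeded at 40000 cells/well and cultured overnight. Compounds in DMSO or GLP-1(7−37) were added for 6 h, then cells were lysed and luciferase read (Steady-Glo). The 10 nM GLP-1 maximum was taken as 100%. Mean ± SEM of two independent experiments; some values come from a single run.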
Background: Cyclic AMP is a second messenger, typically raised through Gs and lowered through Gi signalling.

The target is the same in experiment [3]. The experiment in a line: Inhibition of [125I]Exendin (9-39) binding to rat GLP1R expressed in HEK293 cells. The format is cell-based. The arrangement: concentration or dose not given beside the values. Conditions: concentration not given here. The method, boiled down:
as §1

The target in experiment [4] is T2, Glucagon-like peptide 1 receptor (Rattus norvegicus, UniProt P32301).
T2 sequence (P32301 whole entry): T1 sequence (whole entry)
As to the kind of experiment: Inhibition of [125I]GLP1 (7-36) amide binding to rat GLP1R expressed in HEK293 cells. The format is cell-based. The method, boiled down:
as §1

As to `COc1cc([C@H]2[C@](NC(=O)c3ccc(NC(=O)C(C)C)cc3)(C(=O)O)[C@@H](c3ccc(OC(C)=O)c(OC)c3)[C@]2(NC(=O)c2ccc(NC(=O)C(C)C)cc2)C(=O)O)ccc1OC(C)=O`, the inhibition amounted to 34.1% in experiment [1] and 35.2% in experiment [3]. In addition, in experiment [2], the Efficacy is 30%.

Take `COc1cc([C@H]2[C@](NC(=O)c3ccc(NC(=O)C(C)N)cc3)(C(=O)O)[C@@H](c3ccc(OC(=O)c4cccs4)c(OC)c3)[C@]2(NC(=O)c2ccc(NC(=O)C(C)N)cc2)C(=O)O)ccc1OC(=O)c1cccs1` (some centres not stated): the inhibition in experiment [1] came out at 35.2%; in experiment [3], 27.9%. Further, in experiment [4], the concentration for half-maximal inhibition (IC50) was 16200 nM. Moreover, the Efficacy in experiment [2] amounted to 48%.

Regarding `COc1cc([C@H]2[C@](NC(=O)c3ccc(NC(=O)C(C)NC(=O)OC(C)(C)C)cc3)(C(=O)O)[C@@H](c3ccc(OC(=O)c4cccs4)c(OC)c3)[C@]2(NC(=O)c2ccc(NC(=O)C(C)NC(=O)OC(C)(C)C)cc2)C(=O)O)ccc1OC(=O)c1cccs1` (some centres not stated), the inhibition is 77.3% in experiment [1] and 69.7% in experiment [3]. In experiment [4], this compound came in with an IC50 of 900 nM. For the same compound, in experiment [2], the Efficacy was 49%.

Turning to `COc1cc([C@H]2[C@](NC(=O)c3ccc(NC(=O)Cc4ccccc4)cc3)(C(=O)O)[C@@H](c3ccc(OC(=O)c4cccs4)c(OC)c3)[C@]2(NC(=O)c2ccc(NC(=O)Cc3ccccc3)cc2)C(=O)O)ccc1OC(=O)c1cccs1`, the inhibition in experiment [1] came out at 45.7%; in experiment [3], 33.4%. In experiment [4], this compound gave an IC50 of 3200 nM. Also, in experiment [2], the Efficacy amounted to 32%.

Turning to `COc1cc([C@H]2[C@](NC(=O)c3ccc(NC(=O)COCc4ccccc4)cc3)(C(=O)O)[C@@H](c3ccc(OC(=O)c4cccs4)c(OC)c3)[C@]2(NC(=O)c2ccc(NC(=O)COCc3ccccc3)cc2)C(=O)O)ccc1OC(=O)c1cccs1`, the figures for the inhibition in experiment [1] and in experiment [3] were 57.5% and 45.9%, respectively. For the same compound, the IC50 in experiment [4] turned out to be 1900 nM. In addition, the Efficacy in experiment [2] worked out at 12%.

For `CC(C)(C)OC(=O)Nc1ccc(C(=O)N[C@]2(C(=O)O)[C@H](c3ccc(OCc4ccccc4)cc3)[C@@](NC(=O)c3ccc(NC(=O)OC(C)(C)C)cc3)(C(=O)O)[C@@H]2c2ccc(OCc3ccccc3)cc2)cc1`, the inhibition in experiment [1] turned out to be 21.2%; in experiment [3], 9.6%. In experiment [2], the Efficacy stood at 24.8%.

As to `CC(C)(C)OC(=O)Nc1ccc(C(=O)N[C@]2(C(=O)O)[C@H](c3ccc(OC(=O)c4cccs4)cc3)[C@@](NC(=O)c3ccc(NC(=O)OC(C)(C)C)cc3)(C(=O)O)[C@@H]2c2ccc(OC(=O)c3cccs3)cc2)cc1`, the inhibition in experiment [1] is 63.7%; in experiment [3], below 15%. The Efficacy in experiment [2] is 63.7%.

Regarding `COc1cc([C@H]2[C@](NC(=O)c3ccc(NC(=O)OC(C)(C)C)cc3)(C(=O)O)[C@@H](c3ccc(OC(=O)Cc4ccccc4)c(OC)c3)[C@]2(NC(=O)c2ccc(NC(=O)OC(C)(C)C)cc2)C(=O)O)ccc1OC(=O)Cc1ccccc1`, the inhibition in experiment [1] worked out at 17.5%; in experiment [3] it was 4.8%. The Efficacy in experiment [2] was 26%.

In the case of `COc1cc([C@H]2[C@](NC(=O)c3ccc(NC(=O)OC(C)(C)C)cc3)(C(=O)O)[C@@H](c3ccc(OC(=O)c4cccs4)c(OC)c3)[C@]2(NC(=O)c2ccc(NC(=O)OC(C)(C)C)cc2)C(=O)O)ccc1OC(=O)c1cccs1` (stereo in doubt), the inhibition in experiment [1] turned out to be 89.8%; in experiment [3], 70.5%. For the same compound, the Efficacy in experiment [2] was determined as 121%.

`CC(C)(C)OC(=O)Nc1ccc(C(=O)N[C@]2(C(=O)O)[C@H](c3ccc(OC(=O)c4ccccc4)cc3)[C@@](NC(=O)c3ccc(NC(=O)OC(C)(C)C)cc3)(C(=O)O)[C@@H]2c2ccc(OC(=O)c3ccccc3)cc2)cc1`: the inhibition in experiment [1] was 13.5%; in experiment [3] it was 6.3%. Moreover, the Efficacy in experiment [2] is 21.6%.

In the case of `COc1cc([C@H]2[C@](NC(=O)c3ccc(NC(=O)OC(C)(C)C)cc3)(C(=O)O)[C@H](c3ccc(OC(=O)c4cccs4)c(OC)c3)[C@]2(NC(=O)c2ccc(NC(=O)OC(C)(C)C)cc2)C(=O)O)ccc1OC(=O)c1cccs1`, the inhibition in experiment [1] was found to be 73.4%. Further, the IC50 in experiment [4] is 1300 nM. Besides, the Efficacy in experiment [2] was 68.2%.

Usually inhibition stands for how much of the control response was suppressed. The term IC50 denotes the concentration that gives 50% inhibition.
